Bioassay records (PubChem BioAssay)
In the library only some 2.1% were active in any assay of this set; here they are far more common.
APJ antagonist – APJ receptor antagonism. P35414. CHO-K1 APJ beta-arrestin complementation, luminescence. inhibition, % at 20 µM. hit rate 0.32% among 330,000;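 active = inhibition above about 40% at 20 µM, limit read from the data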;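 note: cells challenged with 10 nM apelin-13 agonist together with compound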
EBI2 block – EBI2 (human) antagonism. AID 651636. P32249. EBI2 beta-arrestin recruitment, luminescence, 7a,25-OHC stimulated. hit rate 0.81% among 360,000. inhibition, % at 5 µM; in the data active = inhibition above about 38%;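 note: enzyme fragment complementation signal reports receptor beta-arrestin coupling in cells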
Target sequence (P32249 whole entry, looked up, the tested form may be a part): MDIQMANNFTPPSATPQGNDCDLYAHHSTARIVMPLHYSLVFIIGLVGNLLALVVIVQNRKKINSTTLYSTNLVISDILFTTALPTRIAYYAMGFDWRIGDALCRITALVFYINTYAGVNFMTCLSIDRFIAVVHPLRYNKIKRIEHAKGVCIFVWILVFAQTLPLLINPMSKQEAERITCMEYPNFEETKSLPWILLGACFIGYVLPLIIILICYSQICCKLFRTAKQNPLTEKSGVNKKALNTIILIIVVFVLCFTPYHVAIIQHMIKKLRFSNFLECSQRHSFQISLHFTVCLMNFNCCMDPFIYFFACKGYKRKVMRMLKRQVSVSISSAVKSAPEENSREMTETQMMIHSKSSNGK
APJ agonist – agonists of human APJ apelin receptor; hit rate 0.11% among 330,000; CHO-K1 APJ PathHunter beta-arrestin, luminescence; 0% DMSO wells, 100% apelin; activation, % at 20 µM;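 active = activation more than six SD over the plate average, tested at 20 µM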
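Test system: CHO-K1 APJ beta-arrestin complementation cell line | Compound: Single test compound dose, 20 µM final, 1% DMSO | Incubation: Compound 90 min 25 °C, reagent 1 h | Measured by: beta-gal luminescence | Read-out basis: APJ–arrestin association signal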
m5-HT2A agonist – activates the mouse 5-HT2A serotonin receptor; hit rate 0.66% among 360,000; activation, % at 7.6 µM; AID 624169; P35363; CHO-K1 mHTR2A beta-arrestin complementation, luminescence; percent of 30 µM serotonin response;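 active = activation above a run cutoff, the mean activation of all tested compounds plus 3 SD, cut at about 14% in these data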
CCR6 antag – blocks CCL20-driven beta-arrestin recruitment at human CCR6; hit rate 0.49% among 340,000; inhibition, % at 20 µM; CHO-K1 CCR6 PathHunter beta-arrestin, luminescence, CCL20-stimulated; AID 493098; P51684;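 active = compounds whose inhibition of the agonist-driven luminescence signal at 20 µM reaches about 50%, limit read from the data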;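 note: cells stimulated with CCL20 at 14 nM final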
CXCR6 inh – CXCR6 (human) receptor inhibition. AID 602244. O00574. inhibition, % at 20 µM. hit rate 0.36% among 360,000. CHO-K1 PathHunter CXCR6 beta-arrestin, luminescence; in the data active = inhibition above about 34%, passing the limit was not always enough;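 note: antagonist mode with CXCL16 agonist at 10 nM final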
Large screens that a line does not name were inactive.

Cn1c(=O)c(=O)n(C)c2cc(S(=O)(=O)NCCOc3ccccc3Cl)ccc21	APJ antagonist 40
Cc1cccc(NC(=O)c2cc([N+](=O)[O-])ccc2NC2CCCCC2)c1	none
CC(C)(C)c1ccc(OCC(=O)NNC(=S)NC(=O)c2ccco2)c(Br)c1	CCR6 antag 56
CCOc1cc(/C=C2\CN(C)C/C(=C\c3ccc(O)c(OCC)c3)C2=O)ccc1O	CCR6 antag 57
CC(CCc1ccccc1)NC(=O)COC(=O)c1ccc(S(C)(=O)=O)c([N+](=O)[O-])c1 (stereo not drawn)	CCR6 antag 50
Cc1cc(C)c(C)c(OCC(=O)N2CCN(c3ccccn3)CC2)c1	none
COc1cc(/C=C2/C(=O)ON=C2C)cc(Cl)c1O	CCR6 antag 59
COc1ccc(C(=O)N2CCC(C)(C(=O)O)C2)c(OC)c1 (stereo not drawn)	none (no result: APJ antagonist, APJ agonist, CCR6 antag)
Cc1ccc(S(=O)(=O)c2ccc([N+](=O)[O-])o2)cc1	CCR6 antag 103, CXCR6 inh 97 (no result: APJ antagonist, APJ agonist)
CC(C)Cc1nc2oc3c(N4CCN(CCO)CC4)ncnc3c2c2c1CCCC2	EBI2 block 51
COc1ccc(-c2cc(C(=O)NC(C)c3ccccn3)c3ccccc3n2)cc1OC (stereo not drawn)	m5-HT2A agonist 20
COc1ccc(NC(=S)Nc2ccc(C)c(S(=O)(=O)N3CCCCC3)c2)cc1	none (no result: EBI2 block, m5-HT2A agonist, CCR6 antag, CXCR6 inh)
COc1ccc(NC(=O)C2(C)CCN2CCc2ccccc2)cc1OC (stereo not drawn)	none (no result: APJ antagonist, APJ agonist, CCR6 antag)
O=C1c2ccccc2C(=O)N1OS(=O)(=O)c1ccc(F)cc1	CCR6 antag 70, CXCR6 inh 58 (no result: APJ antagonist, APJ agonist)
Cc1ccc(Cl)cc1N1CCN(C(=O)c2cc3c(=O)n(C)c4ccccc4c3n2C)CC1	APJ agonist 13
CN(C)c1ccc(C=c2c3ccccc3n3c2c2c([n+]3C)CCCC2)cc1	CXCR6 inh 45 (no result: APJ antagonist, APJ agonist)
O=C(c1cccs1)c1no[n+]([O-])c1C(=O)c1cccs1	APJ agonist 30
CCC1NC(=O)c2cccnc2-n2c1nc1ccc(F)cc1c2=O (stereo not drawn)	none (no result: APJ antagonist, APJ agonist, CCR6 antag)
COc1ccccc1N1C(=O)C=C(Sc2nc(C)cc(C)n2)C1=O	CCR6 antag 94
CCOc1cc(C(=O)NCCCNC(=O)c2cc(OCC)c(OCC)c(OCC)c2)cc(OCC)c1OCC	none
CCN(CC)S(=O)(=O)c1ccc(N2CC(C(=O)Nc3cccc(C(=O)NC4CC4)c3)CC2=O)cc1 (stereo not drawn)	none (no result: APJ antagonist, APJ agonist)
Oc1c(Br)cc(Br)cc1C=Nc1ccc2[nH]ncc2c1	APJ agonist 14
COc1ccc2oc(C(=O)N3CCN(S(=O)(=O)c4ccc(F)cc4)CC3)c(C)c2c1	none
CC1=NNC(=O)/C1=C\c1cn(-c2ccccc2)nc1-c1ccc(F)cc1	EBI2 block 86 (no result: APJ antagonist, APJ agonist)
CCOC(=O)/C(=C\c1ccc(OC(F)F)cc1)C1=Nn2c(nnc2-c2ccc(Cl)cc2)SC1	EBI2 block 54 (no result: APJ antagonist, APJ agonist)
Cc1cc(C)nc(N/N=C/c2cc(Br)ccc2O)n1	CXCR6 inh 44
Cc1cc(C(=O)Nc2cccnc2)on1	m5-HT2A agonist 15
CCCn1c2ccccc2c2nnc(SCC(=O)Nc3ncccn3)nc21	CCR6 antag 63, CXCR6 inh 43
O=C(CN1C(=O)NC2(CCCC2)C1=O)NNC(=O)c1ccc(Br)cc1	none
CCN=C1SC(CC(=O)NC2CCCCC2)C(=O)N1CC (stereo not drawn)	none
O=C(NCc1ccccc1)c1cc(C2CCCCN2S(=O)(=O)c2cccc3cccnc23)on1 (stereo not drawn)	none (no result: APJ antagonist, APJ agonist, CCR6 antag)
CN(C)c1ccc(C=c2c3ccccc3n3c2cc(-c2ccccc2)[n+]3C)cc1	CCR6 antag 62, CXCR6 inh 52 (no result: APJ antagonist, APJ agonist)
O=C1c2ccccc2C(=O)N1CCc1c[nH]c2ccccc12	none
O=C(CN1C(=O)S/C(=C\c2ccccc2F)C1=O)NC1C=CS(=O)(=O)C1 (stereo not drawn)	none
C=CCn1c2ccccc2c2nnc(SCC(=O)Nc3cc(C)on3)nc21	CCR6 antag 55
COc1ccc([N+](=O)[O-])c(S(=O)(=O)c2ccc(Cl)cc2)n1	CCR6 antag 75, CXCR6 inh 68
Cc1cc(F)ccc1C(O)c1ncc(-c2ccccc2Cl)[nH]1 (stereo not drawn)	none (no result: APJ antagonist, APJ agonist, CCR6 antag)
Cc1ccnc(NS(=O)(=O)c2ccc(-n3cccn3)cc2)c1	none
O=C(NNC(=O)c1cc(S(=O)(=O)N2CCOCC2)c(Cl)cc1Cl)c1ccccc1F	none
